Results as given in the array DNA melting data of Ke et al. (doi:10.1101/2024.01.08.574731).

How the values were obtained:
[1] = folding enthalpy; higher = less favourable; fluorescence melt of hairpins on a sequencing array, two-state fit; settings: sodium 0.088 M
Method in brief: (§1)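 On a sequenced MiSeq flow cell, library hairpins with annealed Cy3 and quencher oligos were imaged for Cy3 fluorescence in 2.5 °C steps up to 60 °C, in 50 mM Na-HEPES pH 8.0, 25 mM NaCl. Normalisation used pre-quench Cy3 and control constructs. Bootstrapped two-state fits gave melting temperature and folding enthalpy, combined by inverse variance across four replicates and with fitted temperatures raised by 9.35 °C to match UV melts.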

[2] = melting temperature; fluorescence melt of hairpins on a sequencing array, two-state fit, raised by 9.35 °C to match UV melts; settings: sodium 0.088 M
Method in brief: as §1

Sequence	folding enthalpy [1]	Tm [2]
GTGGTCGGAAACGGTCAC (((..((....))..)))	-23 kcal/mol	44.2 °C
GTAAAGGAAACTTTAC ((((((....))))))	-32.6 kcal/mol	40.6 °C
GCCAGGCGAAAGCTAGGC (((..((....))..)))	-27.9 kcal/mol	61.3 °C
GTCAGCGGAAACGCTAAC ((.((((....)))).))	-15.2 kcal/mol	37.4 °C
GCCTGCGGAAACGCAGAC (.(((((....))))).)	-12.1 kcal/mol	50 °C
GGTATGCCGAAAGGCACC (((..(((....))))))	-9.19 kcal/mol	34.1 °C
GAAACTGAAAAGTTTC ((((((....))))))	-31.5 kcal/mol	50.4 °C
GATCGGTGGCCCGATC ((((((....))))))	-37.6 kcal/mol	57.1 °C
GATCGTCGAGACGATC ((((((....))))))	-36.9 kcal/mol	60 °C
GGAAGCGAAAGCTCTCC ((((((....))).)))	-16.2 kcal/mol	43.5 °C
GATCTACAACTAGATC ((((((....))))))	-25.6 kcal/mol	34.1 °C
GATCTGCGGCAGATC ((((((...))))))	-46.3 kcal/mol	50.2 °C
GATGCCCCGAAAGGGATC (((..(((....))))))	-10.3 kcal/mol	32.5 °C
GGTGTGGGAAACCACGTC (..((((....))))..)	-13 kcal/mol	39.3 °C
GTTGGAGGAAACTCTAAC (((.(((....))).)))	-27.1 kcal/mol	39.9 °C
GATCCCTGCGGGATC ((((((...))))))	-35.8 kcal/mol	66.1 °C
GTATAAGAAATTATAC ((((((....))))))	-14.5 kcal/mol	29.6 °C
GCCGATGGAAACACCGGC ((((.((....)).))))	-42.9 kcal/mol	52.4 °C
GAGTATGGAAACATGCTC (((.(((....))).)))	-34.1 kcal/mol	46.8 °C
GAAGGAGGAAACTCCCTC ((.((((....)))).))	-12.1 kcal/mol	28.4 °C
GCGTTCGCGAAAGCGCGC (((..(((....))))))	-19.3 kcal/mol	52.7 °C
GTGGAGGCGAAAGCCCAC (((..(((....))))))	-17.1 kcal/mol	52.9 °C
GGTCGGCCGAAAGGCACC (((..(((....))))))	-10.9 kcal/mol	34.7 °C
GATCAGACTCCTGATC ((((((....))))))	-36.1 kcal/mol	47.5 °C

Sequence	folding enthalpy [1]	Tm [2]
GCCGTTGGAAACAGTGGC (((..((....))..)))	-14.4 kcal/mol	43.6 °C
GCTCCAGGAAACTAGAGC ((((.((....)).))))	-25.4 kcal/mol	36.5 °C
GAGGACGGAAACGTTCTC (((.(((....))).)))	-41.9 kcal/mol	51.6 °C
GACACGCGAAAGCGGTC (((.(((....))))))	-15.3 kcal/mol	56 °C
CGCTCGGAAACGATAGCG ((((((....)))..)))	-30.9 kcal/mol	46.9 °C
GGGAACGAAAGTTCGCCC ((((((....)))..)))	-14.8 kcal/mol	46.4 °C
GATCGAGACATCGATC ((((((....))))))	-38.9 kcal/mol	58.8 °C
GATCACAAGGGTGATC ((((((....))))))	-36.4 kcal/mol	55.9 °C
GATCTGCCGAAAGGCATC (((..(((....))))))	-6.41 kcal/mol	24.6 °C
GGCCCAGGAAACTAGGCC ((((.((....)).))))	-30.3 kcal/mol	48.1 °C
GCTGAGGGAAACCCCAGC ((((.((....)).))))	-33.3 kcal/mol	51.4 °C
GCTCAGCGAAAGCTAGGC ((..(((....)))..))	-15.5 kcal/mol	44.5 °C
GCCCAGCGAAAGCGGCGC ((.(.((....)).).))	-17 kcal/mol	64.5 °C
GGTACGACGAAAGTCACC (((..(((....))))))	-13.4 kcal/mol	32.9 °C
GATCACCGAAAGGTAATC (((.(((....))).)))	-20.9 kcal/mol	39.5 °C
GTGATCGGAAACGATTAC ((.((((....)))).))	-24.4 kcal/mol	48.2 °C
GATCCCCAAAGGGATC ((((((....))))))	-33.5 kcal/mol	59.7 °C
GGAGGCGAAAGCCAATCC ((((((....)))..)))	-10.4 kcal/mol	33.6 °C
GATCGTTCCCACGATC ((((((....))))))	-43.2 kcal/mol	53.8 °C
GCCTACGAAAGTAAGGGC ((((((....)))..)))	-23.9 kcal/mol	46.8 °C
GAGAAGGAAACTTCTC ((((((....))))))	-23.3 kcal/mol	48.3 °C
TTCTGGAAACAGAA (((((....)))))	-15.6 kcal/mol	35.4 °C
GATCTTACAAAGATC ((((((...))))))	-32.2 kcal/mol	44.4 °C
GGATACCCGAAAGGGTCC (((..(((....))))))	-10.4 kcal/mol	31.9 °C

Sequence	folding enthalpy [1]	Tm [2]
CGTCGCGGAAACGCCACG (((.(((....))).)))	-33.1 kcal/mol	45.1 °C
GTATCTCGAAAGAGTTAC (((.(((....))).)))	-26.6 kcal/mol	36.4 °C
GTTTTGCGAAAGCATAAC (((.(((....))).)))	-25.4 kcal/mol	45.3 °C
GAAGGCGAAAGCCTCTTC ((((((....)))..)))	-21.5 kcal/mol	54.5 °C
GACGCGACGAAAGTCGTC (((..(((....))))))	-8.11 kcal/mol	35.5 °C
GTGTAGACGAAAGTCCAC (((..(((....))))))	-20.6 kcal/mol	42.8 °C
GCGGTGTGCCGC ((((....))))	-19.1 kcal/mol	67.6 °C
GATCACTTCGGTGATC ((((((....))))))	-40 kcal/mol	57.4 °C
GATCGGAGTCCGATC ((((((...))))))	-38.6 kcal/mol	54 °C
GGGGCGGGAAACCGTCCC (((.(((....))).)))	-34.9 kcal/mol	67.7 °C
GCTCTGGGAAACCAGGGC ((.((((....)))).))	-38 kcal/mol	54.6 °C
GCATCAACGAAAGTTTGC (((..(((....))))))	-16.9 kcal/mol	30.8 °C
GCACAGGCGAAAGCCTGC (((..(((....))))))	-6.09 kcal/mol	42.6 °C
GTGTATACGAAAGTACAC (((..(((....))))))	-23.2 kcal/mol	41.1 °C
GCACAGCGAAAGCGCTGC (((..((....))..)))	-14.8 kcal/mol	49.2 °C
GCGCTCGAAAGAGCACGC ((((((....)))..)))	-16.7 kcal/mol	60 °C
GTGAACGAAAGTTAGCAC ((((((....)))..)))	-12.5 kcal/mol	29.1 °C
GCGTTTGGAAACAAGCGC (((.(((....))).)))	-45.6 kcal/mol	54.6 °C
GATCGACTATTCGATC ((((((....))))))	-38.4 kcal/mol	50.5 °C
GGGCTGGGAAACTGGCCC ((((..(....)..))))	-48.3 kcal/mol	54.3 °C
GCGTATTCACGC ((((....))))	-25.6 kcal/mol	53 °C
GCGGATGACCGC ((((....))))	-21.6 kcal/mol	54.8 °C
GGGAAAGGAAACTTCCCC (((.(((....))).)))	-23.3 kcal/mol	36.8 °C
GCGGAGCCCGC ((((...))))	-11.3 kcal/mol	49.4 °C

Sequence	folding enthalpy [1]	Tm [2]
GTGAGACGAAAGTCCCAC (((.(((....))).)))	-27.3 kcal/mol	50.4 °C
GGGCTAGGAAACCAGCCC (((((.(....).)))))	-44.8 kcal/mol	54.1 °C
GGAAAATCGAAAGATTCC (((..(((....))))))	-7.3 kcal/mol	29.1 °C
GGGTGCGAAAGCAACCCC ((((((....)))..)))	-12.4 kcal/mol	66.6 °C
GGACCAGGAAACTGATCC (((.(((....))).)))	-34.2 kcal/mol	40.3 °C
GCTGATACGAAAGTAAGC (((..(((....))))))	-14.4 kcal/mol	33.9 °C
GCGGACGTCCGC ((((....))))	-53.7 kcal/mol	60.8 °C
GCGGTCGCGAAAGCGCGC (((..(((....))))))	-16.1 kcal/mol	59.7 °C
GGCTACGAAAGTAGTGCC ((((((....)))..)))	-16.6 kcal/mol	46.7 °C
GATCCATATTTGGATC ((((((....))))))	-36.9 kcal/mol	53.6 °C
GCTAGAGGAAACTCTAGC (((((((....)))))))	-44 kcal/mol	58.5 °C
GTCTTTGGAAACGAAGAC (((((.(....).)))))	-30.6 kcal/mol	45 °C
GCGTGGCGAAAGCAATGC ((.(.((....)).).))	-19.6 kcal/mol	52.8 °C
GGGGTACCGAAAGGTCCC (((..(((....))))))	-27.5 kcal/mol	56.7 °C
GCACCGCGAAAGCCGAGC ((.(.((....)).).))	-12.9 kcal/mol	39 °C
GTGTTGGGAAACCAATGC (..((((....))))..)	-25.2 kcal/mol	38 °C
GATCACGTGGGTGATC ((((((....))))))	-39.5 kcal/mol	57.1 °C
GTCTGCGAAAGCACTGAC ((((((....)))..)))	-15.1 kcal/mol	36.3 °C
GATCGACTTGTCGATC ((((((....))))))	-43.2 kcal/mol	68.3 °C
GACAAGGGAAACCTCGTC (((.(((....))).)))	-22.6 kcal/mol	34.5 °C
GATCTCTGACGAGATC ((((((....))))))	-30.5 kcal/mol	50 °C
